# Measurements pooled from the literature.
# Each line is one published result; the experiments were not run side by side.
# CDK2: Cyclin-dependent kinase 2 (CDK2, Homo sapiens, UniProt P24941)
# PRKD3: Serine/threonine-protein kinase D3 (PRKD3, Homo sapiens, UniProt O94806)
Compound,target,test,system,setting,endpoint,result
NC/C(=C\F)COc1cccc(Cn2c(=S)[nH]c(=O)c3[nH]cnc32)c1,"Alpha-1A adrenergic receptor (Adra1a, Rattus norvegicus, UniProt P43140)","ligand displacement, radioligand",,10 µM,inhibition,< 50%
Cc1cc(O)c(-c2ccc([C@@H](C)CN(C)C)cc2)c2c1[nH]c(=O)c1sccc12,"Mitogen-activated protein kinase 6 (MAPK6, Homo sapiens, UniProt Q16659)","enzyme activity, inhibitor",,0.1 µM,inhibition,2.75%
Cc1cc(S(=O)(=O)NCCO[C@H]2CC[C@H](CN3CCC(c4ccc5c(c4F)n(C)c(=O)n5C4CCC(=O)NC4=O)CC3)CC2)ccc1Nc1ncc(C(F)(F)F)c([C@H]2CC[C@@](C)(O)CC2)n1 (some centres unmarked),CDK2,"protein level, degrader, western blot",MKN-1,,Dmax,86%
C#Cc1cc(-c2cc(Nc3nc(N[C@@H](C)c4ccc(F)cn4)ncc3Cl)n[nH]2)ccc1C=O,PRKD3,"enzyme activity, inhibitor",,0.2 µM,inhibition,4.02%
C1=C/COCc2cc(ccc2OCCN2CCCC2)Nc2nccc(n2)-c2cccc(c2)COC/1,PRKD3,binding,,0.1 µM,remaining binding,89%
Cc1cc(S(=O)(=O)NC2CCC(CC3CCN(c4ccc(C5CCC(=O)NC5=O)cc4)CC3)CC2)ccc1Nc1ncc(C(F)(F)F)c(N2CCC[C@](C)(O)C2)n1 (some centres unmarked),CDK2,"protein level, degrader, western blot",MKN-1,,Dmax,80%
CCCCC(=O)Nc1ccc(-c2ccc3ncn(CCC)c(=O)c3c2)cn1,"Serine/threonine-protein kinase TNNI3K (TNNI3K, Homo sapiens, UniProt Q59H18)","binding, competition with immobilised ligand",,0.5 µM,remaining binding,91%
Cc1cc(=O)oc2cc(NC(=O)[C@H](CCCN=C(N)N)NC(=O)[C@H](CCCN=C(N)N)NC(=O)OCc3ccccc3)ccc12,"Cathepsin B (CTSB, Homo sapiens, UniProt P07858)","enzyme activity, substrate, fluorescence",,pH 7.5,Km,468 µM
